Reference: ChEMBL document CHEMBL1147021, “Novel indole inhibitors of IMPDH from fragments: synthesis and initial structure-activity relationships” (Bioorg Med Chem Lett, 2006)
In brackets after ≈: the same amount, converted by molar mass. Blank lines part the entries; values can stand above or below the compound they belong to.

Key:
[1] = target: T1, Inosine-5'-monophosphate dehydrogenase 2 (Homo sapiens, UniProt P12268); test: Inhibition of IMPDH2
PBMC = test: Antiproliferative activity against PBMC; format: functional, cell-based; details: Homo sapiens
[2] = target: T1, Inosine-5'-monophosphate dehydrogenase 2; test: Inhibition of IMPDH2 at 30 uM
[3] = Apparent permeability in Caco-2 cell from apical to basolateral; format: ADME, cell-based; details: human
Summary of the method: (§1)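 Caco-2 monolayers (10-21 day culture, passage 30-40), confluence confirmed by TEER; medium replaced by HBSS pH 7.4. Test compound 1 µM, cassetted with 2 reference compounds (10 µM), added apically or basolaterally (n = 4); 2 h at 37 °C, 5% CO2. Receiver side analysed by LC-MSMS; Papp normalised to the known Papps of the reference compounds.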

[4] = Distribution coefficient Log D of compound at pH 7.4; format: physicochemical; details: octanol/water
Summary of the method: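 Compound (1–2 mg) shaken for 1 h at 750 osc/min with octanol and pH 7.4 phosphate buffer (0.1 M KH2PO4/NaOH), each presaturated with the other for 18 h. Both layers filtered through 0.2 µm PTFE and analysed by HPLC. Log D taken as log of normalised peak area in octanol over that in buffer.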

[5] = Apparent permeability in Caco-2 cell from basolateral to apical; format: ADME, cell-based; details: human; summary of the method: as §1
[6] = Aqueous solubility at pH 5; format: physicochemical
Summary of the method: (§2)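 Solid compound (0.5 mg) shaken in 150 mM phosphate buffer at room temperature for 90 min, then filtered. Filtrate concentration measured by HPLC (UV 254 nm) against a three-point calibration curve made from DMSO stocks. Done in duplicate at pH 7.4 and pH 5.0.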

[7] = Aqueous solubility at pH 7.4; format: physicochemical; summary of the method: as §2

IC50 [1]: 0.128 µM
SMILES: Cc1[nH]c2cc(NC(=O)N(C)c3ccccc3)ccc2c1-c1ccncc1

IC50 [1]: 0.722 µM
SMILES: Cn1cc(C#N)c2ccc(NC(=O)Nc3ccccc3)cc21
IC50 (PBMC): 14 µM

Inhibition [2]: 48%
SMILES: N#Cc1c[nH]c2cc(Nc3nc4ccccc4o3)ccc12

IC50 [1]: 71.8 µM
SMILES: N#Cc1c[nH]c2cc(OCc3ccccc3)ccc12

IC50 [2]: Not Active
SMILES: N#Cc1c[nH]c2cc(N)ccc12

IC50 [1]: 1.11 µM
SMILES: CONC(=O)Nc1ccc2c(-c3ccncc3)c[nH]c2c1

IC50 [2]: Not Active
SMILES: CCn1cc(C#N)c2ccc(NS(=O)(=O)Cc3ccccc3)cc21

Papp A→B [3]: 26.2 ×10⁻⁶ cm/s
logD [4]: 2.81
Papp B→A [5]: 23.9 ×10⁻⁶ cm/s
SMILES: c1ccc2c(-c3ccncc3)c[nH]c2c1
IC50 (PBMC): 28 µM

IC50 [1]: 17 µM
SMILES: CN(C(=O)Nc1ccc2c(C#N)cn(C)c2c1)c1ccccc1

IC50 [2]: Not Active
SMILES: N#Cc1c[nH]c2c(OCc3ccccc3)cccc12

IC50 [1]: 0.586 µM
SMILES: CCOC(=O)c1ccc2c(-c3ccncc3)c[nH]c2c1

IC50 [1]: 6.21 µM
SMILES: O=S(=O)(Nc1cccc2c(-c3ccncc3)c[nH]c12)c1ccccc1

IC50 [1]: 0.222 µM
SMILES: Cc1[nH]c2cc(NS(=O)(=O)c3ccccc3)ccc2c1-c1ccncc1

Papp A→B [3]: 6.5 ×10⁻⁶ cm/s
logD [4]: 2.01
IC50 [1]: 0.364 µM
Papp B→A [5]: 9.3 ×10⁻⁶ cm/s
solubility [6]: 8 µg/mL (≈ 22.9 µM)
SMILES: O=S(=O)(Nc1ccc2c(-c3ccncc3)c[nH]c2c1)c1ccccc1
IC50 (PBMC): 14 µM

IC50 [2]: Not Active
SMILES: O=C(Nc1ccccc1)Nc1ccc2c(-c3ccncc3)c[nH]c2c1

IC50 [1]: 4.04 µM
SMILES: CNOC(=O)Nc1ccc2c(C#N)cn(C)c2c1

IC50 [1]: 15.4 µM
SMILES: CN(C(=O)Nc1ccc2c(C#N)c[nH]c2c1)c1ccccc1

Papp A→B [3]: 36.7 ×10⁻⁶ cm/s
logD [4]: 2.3
Papp B→A [5]: 37.4 ×10⁻⁶ cm/s
SMILES: Cn1cc(C#N)c2ccccc21

IC50 [1]: 7.68 µM
SMILES: Cn1cc(C#N)c2ccc(NS(=O)(=O)c3ccccc3)cc21

Papp A→B [3]: 14.3 ×10⁻⁶ cm/s
logD [4]: 2.93
IC50 [1]: 0.084 µM
Papp B→A [5]: 6.7 ×10⁻⁶ cm/s
solubility [6]: 42 µg/mL (≈ 123 µM)
SMILES: CN(C(=O)Nc1ccc2c(-c3ccncc3)c[nH]c2c1)c1ccccc1
IC50 (PBMC): 12 µM

IC50 [1]: 7.85 µM
SMILES: CN(C(=O)Nc1cccc2c(C#N)cn(C)c12)c1ccccc1

IC50 [1]: 0.456 µM
SMILES: c1ccc(-c2ccc3c(-c4ccncc4)c[nH]c3c2)cc1
IC50 (PBMC): 10 µM

Papp A→B [3]: 19.3 ×10⁻⁶ cm/s
logD [4]: 2.74
solubility [7]: 4 µg/mL (≈ 12.5 µM)
IC50 [1]: 1.17 µM
Papp B→A [5]: 19.1 ×10⁻⁶ cm/s
solubility [6]: 4.5 µg/mL (≈ 14 µM)
SMILES: Cn1cc(C#N)c2ccc(NC(=O)NOCc3ccccc3)cc21
IC50 (PBMC): 17 µM

IC50 [1]: 58.4 µM
SMILES: Cn1cc(C#N)c2cccc(Nc3nc4ccccc4o3)c21

IC50 [1]: 21 µM
SMILES: Cn1cc(C#N)c2ccc(NS(=O)(=O)Cc3ccccc3)cc21

IC50 [1]: 19.5 µM
SMILES: CN(C(=O)Nc1cccc2c(-c3ccncc3)c[nH]c12)c1ccccc1

Papp A→B [3]: 6.5 ×10⁻⁶ cm/s
logD [4]: 3.54
solubility [7]: 3.2 µg/mL (≈ 8.93 µM)
IC50 [1]: 0.076 µM
Papp B→A [5]: 7.3 ×10⁻⁶ cm/s
solubility [6]: 17.5 µg/mL (≈ 48.8 µM)
SMILES: O=C(NOCc1ccccc1)Nc1ccc2c(-c3ccncc3)c[nH]c2c1
IC50 (PBMC): 4.6 µM

IC50 [1]: 1.36 µM
SMILES: O=C(NOCc1ccccc1)Nc1cccc2c(-c3ccncc3)c[nH]c12
